Assay results taken from ChEMBL document CHEMBL1139981, “Novel heterocyclic thyromimetics. Part 2” (Bioorg Med Chem Lett, 2007).

What was measured:
Thyroid hormone receptor = target: T1, Thyroid hormone receptor (Homo sapiens, UniProt P10827+P10828); assay: Agonist activity at THR in HepG2 cells by whole cell assay; format: functional, cell-based
T1 sequence (P10827 whole entry): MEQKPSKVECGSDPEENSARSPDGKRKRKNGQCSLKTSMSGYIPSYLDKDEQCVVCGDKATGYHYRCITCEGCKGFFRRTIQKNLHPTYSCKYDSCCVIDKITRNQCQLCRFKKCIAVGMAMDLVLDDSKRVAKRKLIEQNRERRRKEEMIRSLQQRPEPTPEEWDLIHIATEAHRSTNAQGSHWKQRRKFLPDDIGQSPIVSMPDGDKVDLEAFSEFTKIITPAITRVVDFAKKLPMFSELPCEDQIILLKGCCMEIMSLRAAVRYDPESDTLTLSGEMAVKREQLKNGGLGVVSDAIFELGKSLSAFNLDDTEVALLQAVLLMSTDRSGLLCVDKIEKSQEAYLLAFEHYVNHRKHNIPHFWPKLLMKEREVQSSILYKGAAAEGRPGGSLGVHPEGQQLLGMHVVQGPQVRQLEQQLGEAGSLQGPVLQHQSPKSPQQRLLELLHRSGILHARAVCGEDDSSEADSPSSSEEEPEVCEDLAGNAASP
T1 sequence (P10828 whole entry): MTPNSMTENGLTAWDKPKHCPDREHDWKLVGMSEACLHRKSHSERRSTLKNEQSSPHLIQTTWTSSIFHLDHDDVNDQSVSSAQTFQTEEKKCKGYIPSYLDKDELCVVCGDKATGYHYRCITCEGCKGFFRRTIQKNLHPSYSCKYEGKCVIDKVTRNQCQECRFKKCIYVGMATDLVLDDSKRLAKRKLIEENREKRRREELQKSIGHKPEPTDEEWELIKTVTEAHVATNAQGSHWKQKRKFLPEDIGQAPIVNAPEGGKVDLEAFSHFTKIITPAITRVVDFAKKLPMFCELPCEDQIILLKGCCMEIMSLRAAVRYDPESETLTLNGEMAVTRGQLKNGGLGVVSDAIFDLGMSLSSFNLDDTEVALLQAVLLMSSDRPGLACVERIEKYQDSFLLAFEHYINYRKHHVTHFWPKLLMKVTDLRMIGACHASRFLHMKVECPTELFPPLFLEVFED

Mus musculus [1] = assay: Increase in heart weight in C57BL/6J mouse at 0.1 mg/kg, po after 11 days; format: functional
Method in brief: (§1)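 C57BL/6J mice, 10-12 per group, dosed orally by gavage once daily for 11 days in solutol/ethanol/water 10:10:80. Doses were 0.1, 0.3 and 3.0 mg/kg, given as the ethyl ester. At study end, heart rate was measured by non-invasive tail cuff, then the animals were sacrificed and hearts weighed. Heart weight change is expressed versus control.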

Mus musculus [2] = assay: Increase in heart weight in C57BL/6J mouse at 0.3 mg/kg, po after 11 days; format: functional; method in brief: as §1
Mus musculus [3] = assay: Increase in heart weight in C57BL/6J mouse at 3.0 mg/kg, po after 11 days; format: functional; method in brief: as §1
Mus musculus [4] = assay: Reduction in serum cholesterol in NMIR mouse at 0.1 mg/kg, po after 7 days; format: functional; set-up: scale not given: the % may be the effect or the level left
Method in brief: (§2)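 At study end, blood was taken retro-orbitally. Serum cholesterol (and triglycerides) were measured enzymatically with commercial kits on an autoanalyzer. Reduction is expressed as percent versus the control group.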

Mus musculus [5] = assay: Reduction in serum cholesterol in NMIR mouse at 0.3 mg/ kg, po after 7 days; format: functional; set-up: scale not given: the % may be the effect or the level left; method in brief: as §2
Mus musculus [6] = assay: Reduction in serum cholesterol in NMIR mouse at 1.0 mg/ kg, po after 7 days; format: functional; set-up: scale not given: the % may be the effect or the level left; method in brief: as §2
Mus musculus [7] = assay: Reduction in serum cholesterol in NMIR mouse at 3.0 mg/ kg, po after 7 days; format: functional; set-up: scale not given: the % may be the effect or the level left; method in brief: as §2

SMILES	EC50 (Thyroid hormone receptor)	other results
CC(C)c1cc(Oc2c(C(C)C)cc(CC3SC(=O)NC3=O)cc2C(C)C)ccc1O (centres undefined)	70 nM	
CC(C)c1cc(Oc2ccc3oc(C(=O)O)cc3c2)ccc1O	1000 nM	
COc1ccc(Oc2c(Br)cc3oc(C(=O)O)cc3c2Br)cc1C(C)C	1000 nM	
O=C(O)c1cc2c(Br)c(Oc3ccc(O)c(C(=O)c4ccc(F)cc4)c3)c(Br)cc2o1	210 nM	
O=C(O)c1cc2c(Br)c(Oc3ccc(O)c(C(O)c4ccc(F)cc4)c3)c(Br)cc2o1 (centres undefined)	22 nM	
Cc1cc(CC2SC(=O)NC2=O)cc(C)c1Oc1ccc(O)c(C(C)C)c1 (centres undefined)	0.08 nM	
Cc1cc2oc(C(=O)O)cc2c(C)c1Oc1ccc(O)c(C(C)C)c1	110 nM	
Cc1cc2c(c(C)c1Oc1ccc(O)c(C(C)C)c1)CC(CC(=O)O)O2 (centres undefined)	5.1 nM	
Cc1cc2c(CC(=O)O)coc2c(C)c1Oc1ccc(O)c(C(C)C)c1	0.3 nM	Activity (Mus musculus [1]): 12%; Activity (Mus musculus [2]): 17%; Activity (Mus musculus [3]): 27%; Activity (Mus musculus [4]): 32%; Activity (Mus musculus [5]): 34%; Activity (Mus musculus [6]): 39%; Activity (Mus musculus [7]): 41%
Cc1ccc(CC2CC(=O)NC(=O)S2)c(C)c1Oc1ccc(O)c(C(C)C)c1 (centres undefined)	0.06 nM	
Cc1cc2c(CC(=O)O)coc2c(C)c1Oc1ccc(O)cc1	1000 nM	
CC(C)c1cc(Oc2c(Br)cc3oc(C(=O)O)cc3c2Br)ccc1O	7 nM	
